Measurements from ChEMBL document CHEMBL4433221, “Novel Sustainable-by-Design HDAC Inhibitors for the Treatment of Alzheimer's Disease” (ACS Med Chem Lett, 2019).
The source made the active and inactive calls. The rule behind the calls is not given here.

Experiments:
[1] = Permeability of the compound at pH 7.4 PBS buffer at 100 uM measured upto 6 hrs by PAMPA-BBB assay
Histone deacetylase 1 = Histone deacetylase 1 (Homo sapiens, UniProt Q13547); assay: Inhibition of human recombinant HDAC1 at 10 uM using ZMAL (Z-(Ac)Lys-AMC fluorogenic substrate incubated for 90 mins by fluorescence method
[2] = target: T1, Protein deacetylase HDAC6 (Homo sapiens) (UniProt Q9UBN7); assay: Inhibition of human recombinant HDAC6 at 10 uM using ZMAL (Z-(Ac)Lys-AMC fluorogenic substrate incubated for 90 mins by fluorescence method
T1 sequence (whole entry): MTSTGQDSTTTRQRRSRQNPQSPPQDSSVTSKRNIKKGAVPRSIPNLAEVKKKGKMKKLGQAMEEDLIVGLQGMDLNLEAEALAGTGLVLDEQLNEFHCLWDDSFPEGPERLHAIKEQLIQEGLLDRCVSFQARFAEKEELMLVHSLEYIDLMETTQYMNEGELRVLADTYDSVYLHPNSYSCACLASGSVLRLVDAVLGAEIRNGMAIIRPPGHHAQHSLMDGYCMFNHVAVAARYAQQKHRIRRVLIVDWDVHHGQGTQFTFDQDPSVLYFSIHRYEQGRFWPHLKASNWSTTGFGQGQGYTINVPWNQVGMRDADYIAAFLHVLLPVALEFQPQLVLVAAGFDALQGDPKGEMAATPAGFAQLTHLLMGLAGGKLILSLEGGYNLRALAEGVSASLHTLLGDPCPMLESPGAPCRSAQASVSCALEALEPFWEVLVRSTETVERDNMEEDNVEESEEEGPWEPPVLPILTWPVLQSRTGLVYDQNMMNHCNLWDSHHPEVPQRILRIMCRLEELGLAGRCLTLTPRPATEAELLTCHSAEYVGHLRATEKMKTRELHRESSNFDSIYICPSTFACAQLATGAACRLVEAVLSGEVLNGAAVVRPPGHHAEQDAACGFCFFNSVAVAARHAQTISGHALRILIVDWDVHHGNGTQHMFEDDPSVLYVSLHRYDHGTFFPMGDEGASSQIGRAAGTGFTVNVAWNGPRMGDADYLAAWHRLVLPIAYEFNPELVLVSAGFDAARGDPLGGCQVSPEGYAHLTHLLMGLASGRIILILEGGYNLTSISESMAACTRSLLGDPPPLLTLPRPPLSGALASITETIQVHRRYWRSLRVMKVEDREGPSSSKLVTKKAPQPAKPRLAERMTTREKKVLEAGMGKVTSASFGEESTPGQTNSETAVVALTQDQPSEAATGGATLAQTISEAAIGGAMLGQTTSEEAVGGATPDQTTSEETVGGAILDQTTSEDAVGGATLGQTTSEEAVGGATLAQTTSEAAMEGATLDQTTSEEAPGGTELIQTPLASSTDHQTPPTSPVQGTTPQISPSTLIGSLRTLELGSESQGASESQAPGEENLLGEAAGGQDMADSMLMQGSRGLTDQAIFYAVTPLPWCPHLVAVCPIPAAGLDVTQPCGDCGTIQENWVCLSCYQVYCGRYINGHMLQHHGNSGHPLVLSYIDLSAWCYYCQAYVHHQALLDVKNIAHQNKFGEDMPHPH

[3] = Neurotoxicity against rat CGN cells assessed as cell viability at 25 uM incubated for 24 hrs by MTT assay; assay type: toxicity, cell-based; details: read-out: Activity
Outline: (§1)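 Primary rat cerebellar granule neuron cultures were exposed for 24 h to 5, 25 or 50 μM. Viability was measured by MTT and expressed as percentage of untreated controls, as mean ± SE of at least three experiments, each run in triplicate.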

N9 [4] = assay: Immunomodulatory activity in mouse N9 cells assessed as reduction in LPS-induced iNOS expression at 5 to 25 uM incubated for 24 hrs by Western blot analysis; assay type: functional, cell-based
Outline: (§2)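 N9 mouse microglial cells stimulated with LPS (100 ng/mL) and treated at 5 and 25 μM. iNOS and MRC1 levels were read by Western blot with GAPDH as loading control. Densitometry is expressed as percentage of LPS-only cells, as mean ± SE of three independent experiments.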

[5] = Neurotoxicity against rat CGN cells assessed as cell viability at 50 uM incubated for 24 hrs by MTT assay; assay type: toxicity, cell-based; details: read-out: Activity; outline: as §1
Rattus norvegicus = organism: Rattus norvegicus; assay: Neuroprotective activity against low serum/K+ deprivation-induced toxicity in rat CGN cells assessed as increase in cell viability at 5 to 25 uM pre-treated for 6 hrs followed by 24 hrs co-treatment with serum/K+ starvation and measured after 24 hrs by MTT assay; assay type: functional, cell-based
Outline: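 Primary rat cerebellar granule neurons were pretreated for 6 h, then cotreated for 24 h under low-serum and K+ deprivation to induce death. Viability was compared with control and deprivation-only conditions, with tacrine as reference compound.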

N9 [6] = assay: Immunomodulatory activity in mouse N9 cells assessed as increase in LPS-induced MRC1 expression at 5 to 25 uM incubated for 24 hrs by Western blot analysis; assay type: functional, cell-based; outline: as §2

Sequence of Histone deacetylase 1 (Q13547 whole entry): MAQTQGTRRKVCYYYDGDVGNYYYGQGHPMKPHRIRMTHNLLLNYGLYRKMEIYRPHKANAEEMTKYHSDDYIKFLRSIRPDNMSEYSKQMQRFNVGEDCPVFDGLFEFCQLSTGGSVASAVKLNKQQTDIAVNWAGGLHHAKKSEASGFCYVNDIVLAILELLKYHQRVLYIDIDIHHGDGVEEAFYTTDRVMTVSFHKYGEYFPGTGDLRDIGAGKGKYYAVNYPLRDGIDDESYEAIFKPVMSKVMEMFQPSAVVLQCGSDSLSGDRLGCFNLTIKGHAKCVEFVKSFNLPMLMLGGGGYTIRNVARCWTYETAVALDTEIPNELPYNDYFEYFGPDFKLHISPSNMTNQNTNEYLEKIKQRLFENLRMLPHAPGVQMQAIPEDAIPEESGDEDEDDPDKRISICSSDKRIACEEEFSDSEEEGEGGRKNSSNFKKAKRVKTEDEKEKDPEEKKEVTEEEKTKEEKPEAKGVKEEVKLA

Question: Which Papp at 6 h, 100 µM [1] does the source give for CO/N=C(\C(=O)N[C@@H]1C(=O)N2C(C(=O)O)=C(COC(N)=O)CS[C@H]12)c1ccco1 [CEFUROXIME] here?
Answer: 2.7 ×10⁻⁶ cm/s

Question: With Nc1c2c(nc3ccccc13)CCCC2 [TACRINE] as the molecule, how does the Papp at 6 h, 100 µM [1] read?
Answer: 3.75 ×10⁻⁶ cm/s

Question: Which Papp at 6 h, 100 µM [1] does the source give for CCCCCCCCCCCCCCCc1cccc(O)c1 here?
Answer: 3.1 ×10⁻⁶ cm/s

Question: With COc1cccc(CCCCCCCC(=O)O)c1 as the molecule, how does the inhibition (Histone deacetylase 1) read?
Answer: < 15%

Question: What about the inhibition [2] of the same molecule?
Answer: < 15%

Question: Which results are given for O=C(CCCCCCC(=O)Nc1ccccc1)NO [VORINOSTAT]?
Answer: viability at 24 h, 25 µM [3]: 70%; Activity (N9 [4]): Active; viability at 24 h, 50 µM [5]: 52%; Activity (Rattus norvegicus): inactive; Activity (N9 [6]): inactive

Question: For CN(C)CCCN1c2ccccc2Sc2ccc(Cl)cc21 [CHLORPROMAZINE], which Papp at 6 h, 100 µM [1] is on record?
Answer: 5.1 ×10⁻⁶ cm/s
